The values below come from BindingDB's records for doi:10.1021/jm200203f (Washington University, 2011).

Assay [1] addresses Sigma non-opioid intracellular receptor 1 (Cavia porcellus, UniProt Q60492). Nature of the assay: Displacement of (+)-[3H]pentazocine from sigma 1 receptor in guinea pig brain membrane homogenates after 90 mins by liquid scintillation counting.
Assay [2] deals with T1, Vesicular acetylcholine transporter (Homo sapiens, UniProt Q16572).
T1 sequence (Q16572 whole entry): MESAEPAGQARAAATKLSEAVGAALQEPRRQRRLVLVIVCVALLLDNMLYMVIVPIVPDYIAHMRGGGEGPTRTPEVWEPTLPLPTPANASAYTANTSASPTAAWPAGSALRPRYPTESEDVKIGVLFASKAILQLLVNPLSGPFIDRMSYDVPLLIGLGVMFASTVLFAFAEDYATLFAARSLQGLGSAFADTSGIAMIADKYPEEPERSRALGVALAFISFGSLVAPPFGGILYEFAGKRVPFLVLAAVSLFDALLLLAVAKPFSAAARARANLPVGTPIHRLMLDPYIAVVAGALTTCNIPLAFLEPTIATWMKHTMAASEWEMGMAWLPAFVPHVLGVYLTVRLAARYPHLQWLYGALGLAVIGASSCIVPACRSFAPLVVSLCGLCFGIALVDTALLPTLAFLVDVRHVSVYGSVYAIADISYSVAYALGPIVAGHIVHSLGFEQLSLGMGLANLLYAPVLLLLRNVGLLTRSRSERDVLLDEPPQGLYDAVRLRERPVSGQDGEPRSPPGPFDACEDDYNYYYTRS
Nature of the assay: Displacement of (-)-[3H]vesamicol from human VAChT expressed in rat PC12 A123.7 cells after 20 hrs.

The target in another assay is D(2) dopamine receptor (Homo sapiens, UniProt P14416). Nature of the assay: Displacement of [125I]IABN from human dopamine D2 long receptor expressed in HEK293 cells after 60 mins by gamma counting. (In general: In a radioligand displacement assay an active substance lowers the binding of a labelled ligand.)
Chain of D(2) dopamine receptor (P14416 whole entry): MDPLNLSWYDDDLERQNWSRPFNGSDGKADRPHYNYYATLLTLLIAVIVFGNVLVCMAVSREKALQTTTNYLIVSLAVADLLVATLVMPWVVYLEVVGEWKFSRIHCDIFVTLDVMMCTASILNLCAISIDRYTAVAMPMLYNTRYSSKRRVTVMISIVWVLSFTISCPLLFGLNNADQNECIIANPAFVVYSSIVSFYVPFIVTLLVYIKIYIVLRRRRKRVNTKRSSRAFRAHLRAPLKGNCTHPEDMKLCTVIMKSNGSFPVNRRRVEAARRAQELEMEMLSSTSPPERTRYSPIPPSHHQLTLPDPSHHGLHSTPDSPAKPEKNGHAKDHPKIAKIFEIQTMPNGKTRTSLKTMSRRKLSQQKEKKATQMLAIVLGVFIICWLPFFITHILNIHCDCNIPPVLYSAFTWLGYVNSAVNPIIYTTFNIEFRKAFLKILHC
In the next assay the target is D(3) dopamine receptor (Homo sapiens, UniProt P35462). Nature of the assay: Displacement of [125I]IABN from human dopamine D3 receptor expressed in HEK293 cells after 60 mins by gamma counting.
Chain of D(3) dopamine receptor (P35462 as listed by the source): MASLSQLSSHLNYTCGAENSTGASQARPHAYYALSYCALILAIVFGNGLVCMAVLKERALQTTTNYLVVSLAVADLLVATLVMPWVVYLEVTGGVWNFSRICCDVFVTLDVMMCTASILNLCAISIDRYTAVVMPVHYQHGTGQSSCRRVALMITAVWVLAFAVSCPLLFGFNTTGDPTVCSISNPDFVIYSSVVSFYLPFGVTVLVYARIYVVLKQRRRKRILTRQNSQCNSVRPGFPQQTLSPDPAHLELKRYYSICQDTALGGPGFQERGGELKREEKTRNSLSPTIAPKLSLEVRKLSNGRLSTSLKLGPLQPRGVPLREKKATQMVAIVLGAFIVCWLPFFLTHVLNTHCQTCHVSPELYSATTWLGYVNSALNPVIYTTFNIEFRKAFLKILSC
For assay [3], the target named is T2, 5-hydroxytryptamine receptor 1A (Homo sapiens, UniProt P08908).
T2 sequence (P08908 whole entry): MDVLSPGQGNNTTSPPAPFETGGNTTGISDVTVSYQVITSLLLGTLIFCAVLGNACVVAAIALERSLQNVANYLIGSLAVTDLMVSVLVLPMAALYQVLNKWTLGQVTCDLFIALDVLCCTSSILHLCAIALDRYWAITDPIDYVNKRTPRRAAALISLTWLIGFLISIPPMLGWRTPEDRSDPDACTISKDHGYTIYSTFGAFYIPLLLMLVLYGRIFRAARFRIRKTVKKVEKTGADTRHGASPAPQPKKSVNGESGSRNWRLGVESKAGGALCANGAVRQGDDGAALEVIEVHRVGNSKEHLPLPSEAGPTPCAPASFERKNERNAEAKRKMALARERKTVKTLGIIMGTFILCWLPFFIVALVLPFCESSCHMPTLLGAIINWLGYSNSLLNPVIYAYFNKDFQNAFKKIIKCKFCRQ
Nature of the assay: Displacement of [3H]8-OH-DPAT from human 5HT1A receptor after 60 mins by liquid scintillation counting. A digest of the protocol: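 Inhibitor spanned 0.1 nM–10 µM or 0.01 nM–1 µM; 10 µM WAY-100635 defined nonspecific binding. Cold wash, filtration, scintillation counting; IC50 by nonlinear regression.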

Chain of Sigma non-opioid intracellular receptor 1 (Q60492 whole entry): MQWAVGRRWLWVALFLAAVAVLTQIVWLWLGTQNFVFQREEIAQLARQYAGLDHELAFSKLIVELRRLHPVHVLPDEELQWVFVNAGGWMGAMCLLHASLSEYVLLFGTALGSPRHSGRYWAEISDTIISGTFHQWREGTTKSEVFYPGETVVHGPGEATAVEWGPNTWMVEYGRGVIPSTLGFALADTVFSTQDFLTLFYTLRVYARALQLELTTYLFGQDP

As a reminder, the Ki is the equilibrium dissociation constant of an inhibitor or competing ligand from its target. Read a low Ki as higher affinity. Take `COc1ccc(C(=O)C2CCN([C@H]3CN(Cc4cccnc4)CC[C@@H]3O)CC2)cc1`: the results for the Ki in assay [1] and in assay [2] were 2220 nM and 107 nM, respectively.
For `O=C(c1ccc(F)cc1)C1CCN([C@H]2CCN(Cc3ccc(F)cc3)C[C@@H]2O)CC1`, the Ki at D(2) dopamine receptor was 1350 nM; on D(3) dopamine receptor it was greater than 20000 nM; in assay [3] it was 2540 nM; in assay [1], 0.48 nM.
On to `O=C(c1ccc(F)cc1)C1CCN([C@H]2CCN(C(=O)c3ccc(F)cc3)C[C@@H]2O)CC1`, for which the Ki was 3140 nM in assay [1] and 3600 nM in assay [2].
`COc1ccc(C(=O)C2CCN([C@H]3CCN(Cc4ccc(F)cc4)C[C@@H]3O)CC2)cc1`: the results for the Ki at D(2) dopamine receptor and at D(3) dopamine receptor were 1490 nM and greater than 15000 nM, respectively.
Take `O=C(c1ccc(F)cc1)C1CCN([C@H]2CN(Cc3cccnc3)CC[C@@H]2O)CC1`: the Ki is 1160 nM in assay [1] and 237 nM in assay [2].
Taken in the same sequence, the figures for `COc1ccc(C(=O)C2CCN([C@H]3CN(Cc4ccccc4)CC[C@@H]3O)CC2)cc1` were 208 nM and 36 nM.
